# Results: publication PMC10092221 (Journal of Clinical Pharmacology, 2022)
# Experiments:
# [1] = itraconazole 200 mg daily; cited from earlier work
# [2] = Capmatinib/CMN288 pharmacokinetics, inhibition cohort; assay type: in vivo, human (healthy subjects); conditions: inhibition cohort, healthy subjects, plasma
# How it was run: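 Inhibition cohort of healthy subjects (n = 27): a single fasted oral 200 mg dose on day 1, then a 4-day washout. Itraconazole 200 mg was given daily on days 5–14, and 200 mg test compound was dosed 1 h after the sixth itraconazole dose (day 10). Plasma was sampled serially to 96 h after each dose and assayed by validated LC-MS/MS (LLOQ ≈1.0 ng/mL). Test/reference ratios are antilogged point estimates with 2-sided 90%CIs.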
# [3] = Capmatinib/CMN288 pharmacokinetics, induction cohort; assay type: in vivo, human (healthy subjects); conditions: induction cohort, healthy subjects, plasma
# How it was run: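 Healthy subjects (induction cohort, n = 26) received a single fasted oral 400 mg dose on day 1, then a 4-day washout. Rifampicin 600 mg was given daily on days 5–13, with 400 mg test compound coadministered with the sixth dose on day 10. Serial plasma was drawn to 72 h after each dose and frozen <–70°C. Parent and metabolite were measured by validated LC-MS/MS (LLOQ ≈1.0 ng/mL). Ratios are antilogged 90%CIs.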
# [4] = single oral capmatinib 200 mg + itraconazole 200 mg/day
# [5] = single oral capmatinib 200 mg alone
# [6] = single oral capmatinib 400 mg + rifampicin 600 mg/day
# [7] = single oral capmatinib 400 mg alone
smiles,measurement,setting,value
Cc1nnc2n1-c1ccc(Cl)cc1C(c1ccccc1Cl)=NC2 [triazolam],Increase in exposure with itraconazole regimen,[1],27 fold
CNC(=O)c1ccc(-c2nn3c(Cc4ccc5ncccc5c4)cnc3[nH]c2=O)cc1F [CMN288],"CMN288 AUCinf, geometric mean (geometric CV%)",[2]; [4],4290 (42.3) ng · h/mL
same,"CMN288 AUCinf, mean (CV%)",[2]; [4],4600 (35.7) ng · h/mL
same,"CMN288 AUClast, geometric mean (geometric CV%)",[2]; [4],4260 (43.2) ng · h/mL
same,"CMN288 AUClast, mean (CV%)",[2]; [4],4570 (36.0) ng · h/mL
same,"CMN288 Cmax, geometric mean (geometric CV%)",[2]; [4],590 (63.8) ng/mL
same,"CMN288 Cmax, mean (CV%)",[2]; [4],682 (50.8) ng/mL
same,"CMN288 tmax, median (range)",[2]; [4],2.00 (0.983–4.01) h
same,"MR (AUCinf), metabolite-to-parent drug ratio, mean (CV%)",[2]; [4],0.572 (25.1)
same,"MR (AUClast), metabolite-to-parent drug ratio, mean (CV%)",[2]; [4],0.570 (25.6)
same,"MR (Cmax), metabolite-to-parent drug ratio, mean (CV%)",[2]; [4],0.462 (29.2)
same,"CMN288 AUCinf, geometric mean (geometric CV%)",[2]; [5],3640 (36.6) ng · h/mL
same,"CMN288 AUCinf, mean (CV%)",[2]; [5],3870 (35.5) ng · h/mL
same,"CMN288 AUClast, geometric mean (geometric CV%)",[2]; [5],3580 (37.6) ng · h/mL
same,"CMN288 AUClast, mean (CV%)",[2]; [5],3810 (36.2) ng · h/mL
same,"CMN288 Cmax, geometric mean (geometric CV%)",[2]; [5],665 (48.7) ng/mL
same,"CMN288 Cmax, mean (CV%)",[2]; [5],736 (47.0) ng/mL
same,"CMN288 tmax, median (range)",[2]; [5],1.01 (0.968–6.02) h
same,"MR (AUCinf), metabolite-to-parent drug ratio, mean (CV%)",[2]; [5],0.699 (25.4)
same,"MR (AUClast), metabolite-to-parent drug ratio, mean (CV%)",[2]; [5],0.685 (27.5)
same,"MR (Cmax), metabolite-to-parent drug ratio, mean (CV%)",[2]; [5],0.533 (30.5)
same,"CMN288 AUCinf, geometric mean (geometric CV%)",[3]; [6],5110 (31.9) ng · h/mL
same,"CMN288 AUCinf, mean (CV%)",[3]; [6],5360 (32.1) ng · h/mL
same,"CMN288 AUClast, geometric mean (geometric CV%)",[3]; [6],5070 (32.3) ng · h/mL
same,"CMN288 AUClast, mean (CV%)",[3]; [6],5320 (32.5) ng · h/mL
same,"CMN288 Cmax, geometric mean (geometric CV%)",[3]; [6],1570 (39.8) ng/mL
same,"CMN288 Cmax, mean (CV%)",[3]; [6],1690 (38.1) ng/mL
same,"CMN288 tmax, median (range)",[3]; [6],0.998 (0.924–3.00) h
same,"MR (AUCinf), metabolite-to-parent drug ratio, mean (CV%)",[3]; [6],1.37 (26.0)
same,"MR (AUClast), metabolite-to-parent drug ratio, mean (CV%)",[3]; [6],1.35 (25.0)
same,"MR (Cmax), metabolite-to-parent drug ratio, mean (CV%)",[3]; [6],1.17 (28.9)
same,"CMN288 AUCinf, geometric mean (geometric CV%)",[3]; [7],7420 (28.4) ng · h/mL
same,"CMN288 AUCinf, mean (CV%)",[3]; [7],7710 (30.1) ng · h/mL
same,"CMN288 AUClast, geometric mean (geometric CV%)",[3]; [7],7310 (28.4) ng · h/mL
same,"CMN288 AUClast, mean (CV%)",[3]; [7],7600 (30.2) ng · h/mL
same,"CMN288 Cmax, geometric mean (geometric CV%)",[3]; [7],1500 (41.4) ng/mL
same,"CMN288 Cmax, mean (CV%)",[3]; [7],1610 (39.2) ng/mL
same,"CMN288 tmax, median (range)",[3]; [7],0.994 (0.957–3.00) h
same,"MR (AUCinf), metabolite-to-parent drug ratio, mean (CV%)",[3]; [7],0.634 (25.2)
same,"MR (AUClast), metabolite-to-parent drug ratio, mean (CV%)",[3]; [7],0.627 (25.1)
same,"MR (Cmax), metabolite-to-parent drug ratio, mean (CV%)",[3]; [7],0.492 (30.8)
